From ChEMBL document CHEMBL1255474, “Impact of different carbapenems and regimens of administration on resistance emergence for three isogenic Pseudomonas aeruginosa strains with differing mechanisms of resistance” (2010)
Values after ≈ are worked out from the molar mass of the structure shown. Active and inactive are the calls of the source. No cut-off for these calls is given here.

Assays:
[1] = system: Pseudomonas aeruginosa; assay: Antimicrobial activity against Pseudomonas aeruginosa PAO1 expressing derepressed chromosomal AmpC mutant by broth macrodilution method; type: functional
[2] = system: Pseudomonas aeruginosa; assay: Antimicrobial activity against oprD-deficient Pseudomonas aeruginosa PAO1 by broth macrodilution method; type: functional
[3] = system: Pseudomonas aeruginosa; assay: Antimicrobial activity against oprD-deficient Pseudomonas aeruginosa PAO1 in hollow fiber system based pharmacokinetic-pharmacodynamic model assessed as reduction in bacterial count at 1 g administered at 4 hrs infusion regimen every 8 hrs by time-kill assay; type: functional, organism-based
How it was run: (§1)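 Hollow-fiber PK/PD model at 35°C, humidified. 15 ml late-log Mueller-Hinton II culture (circa 1 × 10^8 CFU/ml) per cartridge. Drug injected into the central reservoir by 0.5–4 h infusion every 6 or 8 h, run for 10 days. Samples taken at 0, 0.17, 1, 2, 3, 4, 6, 8 and 10 days, centrifuged and resuspended in saline to limit carryover. Counted on drug-free Mueller-Hinton II agar after 24 h at 35°C. Cell kill taken from counts at 24 h of exposure.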

[4] = system: Pseudomonas aeruginosa; assay: Antimicrobial activity against wild type Pseudomonas aeruginosa PAO1 in hollow fiber system based pharmacokinetic-pharmacodynamic model assessed as reduction in bacterial count at 500 mg administered at 1 hr infusion regimen every 8 hrs by time-kill assay; type: functional; how it was run: as §1
[5] = system: Pseudomonas aeruginosa; assay: Antimicrobial activity against oprD-deficient Pseudomonas aeruginosa PAO1 in hollow fiber system based pharmacokinetic-pharmacodynamic model assessed as reduction in bacterial count at 500 mg administered at 1 hr infusion regimen every 8 hrs by time-kill assay; type: functional; how it was run: as §1
[6] = system: Pseudomonas aeruginosa; assay: Antimicrobial activity against oprD-deficient Pseudomonas aeruginosa PAO1 in hollow fiber system based pharmacokinetic-pharmacodynamic model assessed as reduction in bacterial count at 1 g administered at 4 hrs infusion regimen by time-kill assay; type: functional; how it was run: as §1
[7] = system: Pseudomonas aeruginosa; assay: Antimicrobial activity against wild type Pseudomonas aeruginosa PAO1 in hollow fiber system based pharmacokinetic-pharmacodynamic model assessed as reduction in bacterial count at 1 g administered at 4 hrs infusion regimen every 8 hrs by time-kill assay; type: functional; how it was run: as §1
[8] = system: Pseudomonas aeruginosa; assay: Antimicrobial activity against oprD-deficient Pseudomonas aeruginosa PAO1 in hollow fiber system based pharmacokinetic-pharmacodynamic model assessed as reduction in bacterial count at 1 g administered at 1 hr infusion regimen every 8 hrs by time-kill assay; type: functional; how it was run: as §1
[9] = system: Pseudomonas aeruginosa; assay: Antimicrobial activity against wild type Pseudomonas aeruginosa PAO1 in hollow fiber system based pharmacokinetic-pharmacodynamic model assessed as reduction in bacterial count at 500 mg administered at 4 hrs infusion regimen every 8 hrs by time-kill assay; type: functional; how it was run: as §1
[10] = system: Pseudomonas aeruginosa; assay: Antimicrobial activity against wild type Pseudomonas aeruginosa PAO1 by broth macrodilution method; type: functional

| SMILES | MIC [1] | MIC [2] | Activity [3] | log10CFU/ml [4] | log10CFU/ml [5] | log10CFU/ml [6] | log10CFU/ml [7] | log10CFU/ml [8] | log10CFU/ml [9] | MIC [10] |
| --- | --- | --- | --- | --- | --- | --- | --- | --- | --- | --- |
| C[C@@H](O)[C@H]1C(=O)N2C(C(=O)O)=C(S[C@@H]3CN[C@H](CNS(N)(=O)=O)C3)[C@H](C)[C@H]12 [DORIPENEM] | 2 µg/mL (≈ 4.76 µM) | 2 µg/mL (≈ 4.76 µM) | Active | 3.71 | 3.12 | 4.24 | 5.4 | 3.47 | 4.07 | 1 µg/mL (≈ 2.38 µM) |
| C[C@@H](O)[C@H]1C(=O)N2C(C(=O)O)=C(SCCNC=N)C[C@H]12 [IMIPENEM ANHYDROUS] | 2 µg/mL (≈ 6.68 µM) | 16 µg/mL (≈ 53.4 µM) | – | – | – | – | – | – | – | 2 µg/mL (≈ 6.68 µM) |
